Source: ChEMBL document CHEMBL1129238, “Structure--activity relationships of 1-(2-Deoxy-2-fluoro-beta-L-arabinofuranosyl)pyrimidine nucleosides as anti-hepatitis B virus agents” (J Med Chem, 1996)
pEC50, pIC50: −log10 of the molar value.

Experiments:
Homo sapiens [1] = species on record: Homo sapiens; test: Anti hepatitis-B virus activity was evaluated in 2.2.15 cells.; type: functional, cell-based; settings: HepG2 2.2.15
Summary of the method: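 HBV-producing 2.2.15 cells; EC50 reported; compounds examined at concentrations up to 10 μM.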

Homo sapiens [2] = species on record: Homo sapiens; test: The growth inhibition activity for the compound was evaluated in 2.2.15 cells.; type: functional, cell-based; settings: HepG2 2.2.15
Summary of the method: (§1)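 Cytotoxicity (growth inhibition, IC50) measured in 2.2.15 cells and in CEM cells, with compounds tested at concentrations up to 200 μM.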

CCRF-CEM = test: The growth inhibition activity for the compound was evaluated in CEM cells.; type: functional, cell-based; settings: Homo sapiens; summary of the method: as §1
Homo sapiens [3] = species on record: Homo sapiens; test: Selectivity index was determined from the ratio of IC50 to the EC50 values evaluated in 2.2.15 cells.; type: functional, HepG2 2.2.15
Summary of the method: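 Selectivity computed as the ratio of the growth-inhibition IC50 to the anti-HBV EC50, both from 2.2.15 cells. Compounds were tested up to 200 μM for toxicity and up to 10 μM for antiviral activity.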

Compound | pEC50 (Homo sapiens [1]) | pIC50 (Homo sapiens [2]) | pIC50 (CCRF-CEM) | Selectivity (Homo sapiens [3])
Nc1nc(=O)n([C@H]2O[C@@H](CO)[C@H](O)[C@H]2F)cc1Cl | < 5.00 | < 3.70 | – | –
O=c1[nH]c(=O)n([C@H]2O[C@@H](CO)[C@H](O)[C@@H]2F)cc1/C=C/Br | < 5.00 | < 3.70 | < 4.00 | –
O=c1[nH]c(=O)n([C@@H]2O[C@H](CO)[C@@H](O)[C@@H]2F)cc1C(F)(F)F | < 5.00 | < 3.70 | – | –
Nc1nc(=O)n([C@@H]2O[C@H](CO)[C@@H](O)[C@@H]2F)cc1I [FIACITABINE] | 5.30 | < 3.70 | – | >40
O=c1[nH]c(=O)n([C@H]2O[C@@H](CO)[C@H](O)[C@H]2F)cc1Cl | < 5.00 | < 3.70 | – | –
O=c1[nH]c(=O)n([C@H]2O[C@@H](CO)[C@H](O)[C@H]2F)cc1F | < 5.00 | < 3.70 | – | –
Nc1nc(=O)n([C@H]2O[C@@H](CO)[C@H](O)[C@H]2F)cc1F | < 5.00 | < 3.70 | – | –
O=c1[nH]c(=O)n([C@@H]2O[C@H](CO)[C@@H](O)[C@H]2F)cc1I | < 5.00 | < 3.70 | – | –
O=c1[nH]c(=O)n([C@H]2O[C@@H](CO)[C@H](O)[C@H]2F)cc1Br | < 5.00 | < 3.70 | – | –
Nc1nc(=O)n([C@H]2O[C@@H](CO)[C@H](O)[C@H]2F)cc1Br | < 5.00 | < 3.70 | – | –
C#Cc1cn([C@H]2O[C@@H](CO)[C@H](O)[C@H]2F)c(=O)[nH]c1=O | < 5.00 | < 3.70 | – | –
Cc1cn([C@@H]2O[C@H](CO)[C@@H](O)[C@@H]2F)c(=O)[nH]c1=O [5-METHYL-2'-FLUOROARAURACIL] | 7.00 | < 3.70 | < 3.70 | >2000
Nc1ccn([C@@H]2O[C@H](CO)[C@@H](O)[C@@H]2F)c(=O)n1 | 5.85 | < 3.70 | < 4.00 | >140
CCc1cn([C@H]2O[C@@H](CO)[C@H](O)[C@@H]2F)c(=O)[nH]c1=O | < 5.00 | < 3.70 | – | –
